Results on 17 compounds are retold here after PubChem BioAssay.

Activity calls are given as the source filed them.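 How the source made its calls: active means a full or partial loss of lipid-probe fluorescence in the fish gall bladder, intestine or both, judged by eye; inactive means no fluorescence loss, or compound toxic to the fish.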

The experiment can be described thus: inhibitors of larval lipid processing in zebrafish, primary screen, whole organism, PED6 fluorescence, gall bladder and intestine (AID 686).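 Further: larvae 5 to 7 days old with five fish per well; signal comes from phospholipase A2 cleavage of quenched PED6 carried via bile; overnight exposure to compound and PED6 before scoring.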 The settings on record: Zebrafish larvae PED6 lipid processing, fluorescence scoring; screened at 20 µM (by protocol). The essentials:
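Test system – live zebrafish larvae aged 5-7 days, whole organism · Buffer or medium – E3 fish medium · Reagent – quenched phospholipase substrate PED6, 100 nM final, ingested by larvae · Doses – 20 µM single dose · Incubation – overnight compound and PED6 incubation · Technique – visual fluorescence microscopy scoring of gall bladder, gut · Read-out basis – visual per-well fluorescence inhibition score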
On to `O=C(NCC1CCCCN1)c1cc(OCC(F)(F)F)ccc1OCC(F)(F)F` (configuration not stated), for which the call was inactive.
As for `CN1CC(=O)Nc2ccc(F)cc2C1=O`, the entry is “inactive”; as for `CN1CCN(C2=Nc3cc(Cl)ccc3Nc3ccccc32)CC1`, “inactive”; as for `COc1cc(C)nc(Oc2ccc(=O)[nH]n2)n1`, “inactive”.
As for `CCN(CC)CCNC(=O)c1ccc(N)cc1`, the entry is “inactive”; as for `C1CNCCNCCCNCCNC1`, “inactive”.
Turning to `COc1cc2nc(N3CCN(C(=O)C4CCCO4)CC3)nc(N)c2cc1OC` (configuration not stated), the outcome was inactive.
Under `CCCOc1cccc(CN2CCCCC2c2cccnc2)c1` (configuration not stated) stands “inactive”; under `COc1ccc(-c2coc3cc(O)cc(O)c3c2=O)cc1`, “inactive”; under `CN(C)CCCN1c2ccccc2CCc2ccccc21`, “inactive”.
Under `Cc1cccc(OCC(=O)NCC(=O)n2nc(C)cc2C)c1` stands “inactive”; under `COCCN(Cc1ccccc1)P(=O)(O)c1ccccc1OCC(=O)O`, “inactive”; under `Oc1oc(-c2ccccc2)nc1C=NCc1ccncc1`, “inactive”.
As for `CCC1=Nc2ccccc2NC2=C1C(=O)CCC2`, the entry is “inactive”; as for `CC[C@]1(O)C[C@@H]2CN(CCc3c([nH]c4ccccc34)[C@@](C(=O)OC)(c3cc4c(cc3OC)N(C)[C@H]3[C@@](O)(C(=O)OC)[C@H](OC(C)=O)[C@]5(CC)C=CCN6CC[C@]43[C@@H]65)C2)C1`, “inactive”.
In the case of `NC(N)=Nc1nc(CSCC/C(N)=N/S(N)(=O)=O)cs1`, the compound was classed as inactive.
As for `CC(=O)O[C@@]12CO[C@@H]1C[C@H](O)[C@@]1(C)C(=O)[C@H](O)C3=C(C)[C@@H](OC(=O)[C@H](O)[C@@H](NC(=O)OC(C)(C)C)c4ccccc4)C[C@](O)([C@@H](OC(=O)c4ccccc4)[C@H]21)C3(C)C`, the entry is “inactive”.
